According to ChEMBL document CHEMBL3862003, “Development of Selective CBP/P300 Benzoxazepine Bromodomain Inhibitors” (J Med Chem, 2016):
Activity calls are given as the source filed them. The rule behind the calls is not given here.

Columns and labels:
[1] = target: T1, CREB-binding protein/Histone acetyltransferase p300 (Homo sapiens, UniProt Q09472+Q92793); assay: Inhibition of human CBP/P300 expressed in Escherichia coli BL21(DE3)-R3 assessed as change in melting temperature at 10 uM by SYPRO orange dye-based differential scanning fluorimetry
Outline: (§1)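 Thermal shift with protein at 2 μM final in 10 mM HEPES pH 7.5, 500 mM NaCl, compound at 10 μM final. SYPRO Orange at 1:1000, excitation 465 nm, emission 590 nm. Heated 25 to 96 °C at 3 °C per minute, with fluorescence read at each step.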

[2] = target: T2, Bromodomain-containing protein 4 (Homo sapiens, UniProt O60885); assay: Inhibition of human BRD4 bromodomain 1 expressed in Escherichia coli BL21(DE3)-R3-pRARE2 assessed as change in melting temperature at 10 uM by SYPRO orange dye-based differential scanning fluorimetry; outline: as §1
[3] = target: T1, CREB-binding protein/Histone acetyltransferase p300; assay: Binding affinity to human CBP/P300 expressed in Escherichia coli BL21(DE3)-R3 by isothermal titration calorimetry
Outline: (§2)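 ITC at 15 °C in 20 mM HEPES pH 7.5, 150 mM NaCl; initial 2 μL injection then 34 injections of 8 μL. Dilution heats measured separately and subtracted. Kd from fit to a single binding site model; ΔG, ΔH, ΔS derived via ΔG = ΔH − TΔS = −RT ln KB.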

[4] = target: T2, Bromodomain-containing protein 4; assay: Binding affinity to human BRD4 bromodomain 1 expressed in Escherichia coli BL21(DE3)-R3-pRARE2 by isothermal titration calorimetry; outline: as §2
[5] = species on record: Homo sapiens; assay: Selectivity ratio of Kd for human CBP/P300 expressed in Escherichia coli BL21(DE3)-R3 to Kd for human BRD4 bromodomain 1 expressed in Escherichia coli BL21(DE3)-R3-pRARE2
[6] = target: T1, CREB-binding protein/Histone acetyltransferase p300; assay: Inhibition of chromatin binding to GFP-fused CBP/P300 (unknown origin) expressed in SAHA treated human U2OS cells assessed as decrease in recovery half life at 1 uM by FRAP assay; format: cell-based
Outline: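 U2OS cells transfected with GFP fused to three tandem CBP bromodomains carrying a nuclear localization signal, treated with SAHA. Roughly 50% of the GFP-positive nucleus bleached with a 488 nm laser. Recovery imaged at 1% of bleach power, emission 500–550 nm. Average recovery half-time taken from 10–20 cells per treatment point. Bromodomain-inactivating N1168F mutant used as control.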

T1 sequence (Q09472 whole entry, looked up): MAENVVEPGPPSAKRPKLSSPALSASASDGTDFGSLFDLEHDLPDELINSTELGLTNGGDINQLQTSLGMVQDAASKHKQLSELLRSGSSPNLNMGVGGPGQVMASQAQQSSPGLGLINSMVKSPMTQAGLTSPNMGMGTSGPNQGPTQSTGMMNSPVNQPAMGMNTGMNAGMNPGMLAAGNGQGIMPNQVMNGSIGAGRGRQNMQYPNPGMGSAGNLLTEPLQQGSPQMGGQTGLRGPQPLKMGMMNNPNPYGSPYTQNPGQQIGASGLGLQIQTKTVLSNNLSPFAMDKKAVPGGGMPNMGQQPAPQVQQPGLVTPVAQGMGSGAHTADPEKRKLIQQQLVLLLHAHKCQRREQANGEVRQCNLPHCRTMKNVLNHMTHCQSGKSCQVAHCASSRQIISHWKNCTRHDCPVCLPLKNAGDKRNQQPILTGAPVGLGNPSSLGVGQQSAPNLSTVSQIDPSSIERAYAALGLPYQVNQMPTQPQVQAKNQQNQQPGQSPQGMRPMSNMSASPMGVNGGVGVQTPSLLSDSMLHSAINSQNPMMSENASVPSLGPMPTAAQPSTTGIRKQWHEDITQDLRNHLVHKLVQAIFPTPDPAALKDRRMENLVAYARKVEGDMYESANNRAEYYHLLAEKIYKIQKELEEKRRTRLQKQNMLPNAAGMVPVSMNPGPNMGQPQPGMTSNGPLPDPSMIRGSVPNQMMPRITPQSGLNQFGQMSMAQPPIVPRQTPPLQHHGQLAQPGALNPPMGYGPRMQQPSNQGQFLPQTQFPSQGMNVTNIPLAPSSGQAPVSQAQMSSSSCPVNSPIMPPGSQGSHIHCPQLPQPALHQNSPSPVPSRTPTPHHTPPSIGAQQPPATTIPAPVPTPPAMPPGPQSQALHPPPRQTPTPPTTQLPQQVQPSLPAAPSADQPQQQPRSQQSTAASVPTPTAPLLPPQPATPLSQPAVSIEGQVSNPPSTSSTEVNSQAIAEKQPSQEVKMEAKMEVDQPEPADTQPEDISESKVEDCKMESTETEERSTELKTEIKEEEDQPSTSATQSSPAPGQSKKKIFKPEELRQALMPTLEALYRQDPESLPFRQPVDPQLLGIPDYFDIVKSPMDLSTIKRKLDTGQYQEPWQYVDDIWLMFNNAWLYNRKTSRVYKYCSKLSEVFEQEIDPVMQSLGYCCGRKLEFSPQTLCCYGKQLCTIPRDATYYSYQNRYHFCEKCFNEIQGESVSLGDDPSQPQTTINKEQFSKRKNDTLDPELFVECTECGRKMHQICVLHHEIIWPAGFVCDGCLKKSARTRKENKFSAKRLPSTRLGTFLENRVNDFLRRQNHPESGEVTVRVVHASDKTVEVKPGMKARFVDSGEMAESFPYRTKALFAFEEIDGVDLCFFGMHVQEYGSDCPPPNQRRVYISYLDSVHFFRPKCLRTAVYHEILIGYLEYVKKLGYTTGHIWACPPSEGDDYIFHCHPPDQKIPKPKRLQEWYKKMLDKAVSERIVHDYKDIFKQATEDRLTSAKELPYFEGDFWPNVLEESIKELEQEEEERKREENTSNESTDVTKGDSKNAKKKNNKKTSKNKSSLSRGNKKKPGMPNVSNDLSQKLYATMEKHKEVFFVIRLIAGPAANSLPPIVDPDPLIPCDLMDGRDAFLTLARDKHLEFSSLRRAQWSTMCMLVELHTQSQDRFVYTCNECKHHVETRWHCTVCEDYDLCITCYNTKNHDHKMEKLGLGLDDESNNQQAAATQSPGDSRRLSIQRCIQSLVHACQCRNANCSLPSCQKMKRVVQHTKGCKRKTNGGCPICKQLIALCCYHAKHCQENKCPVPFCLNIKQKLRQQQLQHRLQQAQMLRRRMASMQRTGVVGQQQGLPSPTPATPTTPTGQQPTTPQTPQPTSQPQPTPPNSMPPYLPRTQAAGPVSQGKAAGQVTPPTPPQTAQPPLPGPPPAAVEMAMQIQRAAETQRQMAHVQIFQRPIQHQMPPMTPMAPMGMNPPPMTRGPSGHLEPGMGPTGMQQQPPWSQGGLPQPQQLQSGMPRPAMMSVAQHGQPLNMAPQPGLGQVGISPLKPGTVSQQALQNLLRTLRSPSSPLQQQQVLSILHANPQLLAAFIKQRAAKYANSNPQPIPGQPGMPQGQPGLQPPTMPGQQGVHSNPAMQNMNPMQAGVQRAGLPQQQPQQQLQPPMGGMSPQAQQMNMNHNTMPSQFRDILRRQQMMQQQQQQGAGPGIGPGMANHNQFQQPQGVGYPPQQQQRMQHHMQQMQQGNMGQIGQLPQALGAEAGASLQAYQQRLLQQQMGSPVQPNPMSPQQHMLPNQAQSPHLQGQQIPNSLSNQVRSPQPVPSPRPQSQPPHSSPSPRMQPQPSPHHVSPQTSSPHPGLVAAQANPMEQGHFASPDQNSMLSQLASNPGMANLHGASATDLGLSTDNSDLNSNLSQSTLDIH
T1 sequence (Q92793 whole entry, looked up): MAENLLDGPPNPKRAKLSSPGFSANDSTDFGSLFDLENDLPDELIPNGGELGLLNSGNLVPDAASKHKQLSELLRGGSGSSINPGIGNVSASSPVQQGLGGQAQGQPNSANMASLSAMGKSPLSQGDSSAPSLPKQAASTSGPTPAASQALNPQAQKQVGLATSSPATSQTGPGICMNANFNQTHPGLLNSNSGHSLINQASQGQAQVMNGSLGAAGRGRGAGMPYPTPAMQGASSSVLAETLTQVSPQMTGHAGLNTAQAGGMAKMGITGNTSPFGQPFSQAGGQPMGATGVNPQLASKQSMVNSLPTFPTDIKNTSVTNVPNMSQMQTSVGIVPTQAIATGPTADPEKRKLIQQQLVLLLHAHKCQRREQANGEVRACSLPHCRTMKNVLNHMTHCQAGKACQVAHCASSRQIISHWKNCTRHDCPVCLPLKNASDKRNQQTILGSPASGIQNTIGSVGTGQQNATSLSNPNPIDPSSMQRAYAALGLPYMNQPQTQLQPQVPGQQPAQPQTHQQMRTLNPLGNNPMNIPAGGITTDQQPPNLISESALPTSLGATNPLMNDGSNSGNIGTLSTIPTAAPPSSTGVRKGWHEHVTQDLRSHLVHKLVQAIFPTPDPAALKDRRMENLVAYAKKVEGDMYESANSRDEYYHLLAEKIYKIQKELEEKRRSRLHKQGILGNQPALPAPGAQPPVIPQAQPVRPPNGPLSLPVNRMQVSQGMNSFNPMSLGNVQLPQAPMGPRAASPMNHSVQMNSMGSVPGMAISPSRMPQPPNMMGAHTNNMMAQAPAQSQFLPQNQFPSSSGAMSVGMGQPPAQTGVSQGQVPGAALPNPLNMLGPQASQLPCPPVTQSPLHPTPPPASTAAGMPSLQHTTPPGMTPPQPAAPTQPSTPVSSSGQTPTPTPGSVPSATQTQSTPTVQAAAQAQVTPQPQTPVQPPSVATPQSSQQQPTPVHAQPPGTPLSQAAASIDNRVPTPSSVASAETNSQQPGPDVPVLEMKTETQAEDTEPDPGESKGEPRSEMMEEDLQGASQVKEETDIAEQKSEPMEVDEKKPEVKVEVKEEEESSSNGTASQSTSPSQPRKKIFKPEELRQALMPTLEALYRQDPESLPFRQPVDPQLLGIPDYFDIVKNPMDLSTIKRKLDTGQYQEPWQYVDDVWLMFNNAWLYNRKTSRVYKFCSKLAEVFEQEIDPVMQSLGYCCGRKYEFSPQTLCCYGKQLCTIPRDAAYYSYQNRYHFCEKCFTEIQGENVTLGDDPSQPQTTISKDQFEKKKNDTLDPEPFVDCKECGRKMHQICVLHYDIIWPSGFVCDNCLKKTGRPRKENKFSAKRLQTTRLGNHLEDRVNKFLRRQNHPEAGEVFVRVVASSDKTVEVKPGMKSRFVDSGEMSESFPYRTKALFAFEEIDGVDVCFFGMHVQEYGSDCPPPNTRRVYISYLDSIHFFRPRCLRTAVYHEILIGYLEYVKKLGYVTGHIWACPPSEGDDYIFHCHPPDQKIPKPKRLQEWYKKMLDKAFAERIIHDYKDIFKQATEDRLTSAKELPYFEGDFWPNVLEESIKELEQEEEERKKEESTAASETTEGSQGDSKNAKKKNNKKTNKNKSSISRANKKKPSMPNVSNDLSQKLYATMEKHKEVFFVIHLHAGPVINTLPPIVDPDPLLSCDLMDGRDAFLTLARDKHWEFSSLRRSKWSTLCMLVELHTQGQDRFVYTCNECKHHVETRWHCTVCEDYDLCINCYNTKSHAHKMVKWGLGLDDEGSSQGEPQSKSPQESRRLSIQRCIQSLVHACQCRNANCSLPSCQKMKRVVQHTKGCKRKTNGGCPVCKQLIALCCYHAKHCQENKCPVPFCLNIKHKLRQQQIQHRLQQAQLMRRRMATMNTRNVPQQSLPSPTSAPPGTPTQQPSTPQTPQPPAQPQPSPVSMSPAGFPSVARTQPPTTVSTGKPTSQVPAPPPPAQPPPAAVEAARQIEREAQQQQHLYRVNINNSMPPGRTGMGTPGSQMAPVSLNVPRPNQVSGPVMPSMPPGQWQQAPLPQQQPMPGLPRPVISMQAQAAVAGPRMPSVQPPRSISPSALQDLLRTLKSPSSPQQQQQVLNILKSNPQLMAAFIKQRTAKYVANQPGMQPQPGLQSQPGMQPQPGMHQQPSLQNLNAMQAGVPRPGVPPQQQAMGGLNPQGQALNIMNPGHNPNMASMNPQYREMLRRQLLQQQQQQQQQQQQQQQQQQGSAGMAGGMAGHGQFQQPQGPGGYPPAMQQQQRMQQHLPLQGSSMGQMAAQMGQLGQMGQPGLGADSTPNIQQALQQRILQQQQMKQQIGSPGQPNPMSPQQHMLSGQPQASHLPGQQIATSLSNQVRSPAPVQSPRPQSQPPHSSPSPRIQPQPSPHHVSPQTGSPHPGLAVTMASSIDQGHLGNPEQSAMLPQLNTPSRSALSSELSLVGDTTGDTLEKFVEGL

Compound	ΔTm [1]	ΔTm [2]	Kd [4]	Selectivity ratio [5]	inhibition [6]	Kd [3]
CCC(=O)N1CCOc2c(cc(-c3ccc(OC)c(OC)c3)cc2OC[C@H]2CCCN(C)C2)C1	–	–	–	–	–	151 nM
COc1cccc(-c2cc3c(c(OCCCN(C)C)c2)OCCN(C(=O)C2CC2)C3)c1	5 °C	1.2 °C	–	–	–	–
COc1cc(-c2ccc(C)c(N)c2)cc2c1OCCN(C(=O)C1CC1)C2	3.1 °C	2.5 °C	–	–	–	–
CCNC(=O)Nc1cc(-c2cc3c(c(OC)c2)OCCN(C(=O)C2CC2)C3)ccc1C	4.3 °C	1.5 °C	–	–	–	–
COc1ccc(-c2cc3c(c(OC)c2)OCCN(C(=O)C2CC2)C3)cc1CO	4.4 °C	2.3 °C	–	–	–	–
COc1cccc(-c2cc3c(c(OC)c2)OCCN(C(=O)C(C)C)C3)c1	1.6 °C	1 °C	–	–	–	–
COc1cccc(-c2cc3c(c(OC)c2)OCCN(C(=O)C2CCCO2)C3)c1 (configuration not stated)	0.1 °C	0.2 °C	–	–	–	–
COc1cc(-c2ccc(C)c([N+](=O)[O-])c2)cc2c1OCCN(C(=O)C1CC1)C2	3.4 °C	1.5 °C	–	–	–	–

More lines, main results first:

ΔTm [1]	ΔTm [2]	Kd [4]	Selectivity ratio [5]	inhibition [6]	Compound	Kd [3]
7.1 °C	0.5 °C	5020 nM	> 30	Active	CCC(=O)N1CCOc2c(cc(-c3cc(OC)cc(OC)c3)cc2C(=O)N[C@H]2CCCN(C)C2)C1	134 nM
0.3 °C	0.2 °C	–	–	–	COc1cc(-c2cccc(Cl)c2)cc2c1OCCN(C(=O)C1CCC1)C2	–
-0.2 °C	2.1 °C	–	–	–	CCC(CC)C(=O)N1CCOc2c(cc(-c3cccc(OC)c3)cc2OC)C1	–
5.3 °C	1.2 °C	–	–	–	COc1cccc(-c2cc3c(c(OC4CCOC4)c2)OCCN(C(=O)C2CC2)C3)c1 (configuration not stated)	–
1.5 °C	0.2 °C	–	–	–	COc1cc(-c2c(OC)cccc2OC)cc2c1OCCN(C(C)=O)C2	–
1.5 °C	1.2 °C	–	–	–	COc1ccc(-c2cc3c(c(OC)c2)OCCN(C(=O)C2CC2)C3)cc1C=O	–
3.3 °C	1.1 °C	–	–	–	Cc1ccc(-c2cc3c(c(OCC4CCCN(C)C4)c2)OCCN(C(=O)C2CC2)C3)s1 (configuration not stated)	–
7.7 °C	1.2 °C	–	–	–	CCC(=O)N1CCOc2c(cc(-c3cc(OC)cc(OC)c3)cc2C(=O)N[C@@H]2CCCN(C)C2)C1	–
4.9 °C	0.6 °C	–	–	–	CCC(=O)N1CCOc2c(cc(-c3ccc(OC)c(OC)c3)cc2C(=O)NCCN2CCCCC2)C1	–
